Measured values taken from publication PMC9674260 (Proceedings of the National Academy of Sciences of the …, 2022).
Read-outs that look alike come from different tables or passages of the source.

How the values were obtained:
[1] = tested on: AT2 cells in alveolospheres; format: cell-based, mouse; settings: LGK974 alone, 2 wk
LRP6 E1 = target: T1, LRP6 E1 (Homo sapiens, UniProt O75581); test: SPR binding to immobilized LRP6 E1 domain
T1 sequence (O75581 20-326): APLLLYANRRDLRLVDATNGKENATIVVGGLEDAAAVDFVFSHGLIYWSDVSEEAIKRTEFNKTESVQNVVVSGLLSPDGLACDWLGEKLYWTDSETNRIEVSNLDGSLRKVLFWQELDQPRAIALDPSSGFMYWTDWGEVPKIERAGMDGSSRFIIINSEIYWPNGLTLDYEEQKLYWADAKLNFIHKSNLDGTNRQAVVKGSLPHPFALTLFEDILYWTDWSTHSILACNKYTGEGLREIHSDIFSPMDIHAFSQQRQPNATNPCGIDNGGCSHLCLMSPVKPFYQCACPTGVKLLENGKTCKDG

LRP6 E1-E2 = test: SPR binding to immobilized LRP6 E1-E2; set-up: species or system human
[2] = target: LRP6 E1-E2 domains (human); test: SPR
[3] = target: LRP6 E3-E4 domains (human); test: SPR
LRP6 E3-E4 = test: SPR binding to immobilized LRP6 E3-E4; set-up: species or system human
[4] = tested on: Wnt1/sFRP-1 binding to LRP6-E1-E2; test: SPR competition with Wnt1/sFRP-1 for LRP6-E1-E2; set-up: species or system human; settings: surface coated with LRP6-E1-E2 and saturated with competitor
Method in brief: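 The SPR surface was coated with LRP6-E1-E2, then saturated with competitor or given buffer only. Wnt1/sFRP-1 (purified recombinant complex), competitor, or a mixture of the two was injected immediately afterward. Wnt1/sFRP-1 binding signal with or without competitor was inspected manually.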

MC3T3-E1 cells = test: Osteogenic differentiation of MC3T3-E1 cells; format: cell-based, murine; settings: MC3T3-E1 in om+ medium, 21 d; 5 µM Lr-EET-3.5, 1 µg SOST, 1 µM FabYW210 and FabYW211; four independent assays
Method in brief: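 MC3T3-E1 cells were grown in differentiation medium (50 µg/mL ascorbate-2-phosphate, 10 mM β-glycerophosphate) or in control medium without these factors, plus LRP6-binding reagents (Fabs 1 µM, test compound 5 µM). Mineralized nodules were stained with alizarin red S at 21 d, and nodule area above the control-medium background was quantified. Bglap mRNA was measured by qRT-PCR after 1 wk. Values are means of four independent assays, with SD and one-way ANOVA.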

LRP6 E2 = settings: read-out: KD, binding to E2 alone; previously reported; cited from earlier work
[5] = target: T2, full-length extracellular domain of LRP6 (E1-E4) (human, UniProt O75581 20-1370); test: SPR
T2 sequence: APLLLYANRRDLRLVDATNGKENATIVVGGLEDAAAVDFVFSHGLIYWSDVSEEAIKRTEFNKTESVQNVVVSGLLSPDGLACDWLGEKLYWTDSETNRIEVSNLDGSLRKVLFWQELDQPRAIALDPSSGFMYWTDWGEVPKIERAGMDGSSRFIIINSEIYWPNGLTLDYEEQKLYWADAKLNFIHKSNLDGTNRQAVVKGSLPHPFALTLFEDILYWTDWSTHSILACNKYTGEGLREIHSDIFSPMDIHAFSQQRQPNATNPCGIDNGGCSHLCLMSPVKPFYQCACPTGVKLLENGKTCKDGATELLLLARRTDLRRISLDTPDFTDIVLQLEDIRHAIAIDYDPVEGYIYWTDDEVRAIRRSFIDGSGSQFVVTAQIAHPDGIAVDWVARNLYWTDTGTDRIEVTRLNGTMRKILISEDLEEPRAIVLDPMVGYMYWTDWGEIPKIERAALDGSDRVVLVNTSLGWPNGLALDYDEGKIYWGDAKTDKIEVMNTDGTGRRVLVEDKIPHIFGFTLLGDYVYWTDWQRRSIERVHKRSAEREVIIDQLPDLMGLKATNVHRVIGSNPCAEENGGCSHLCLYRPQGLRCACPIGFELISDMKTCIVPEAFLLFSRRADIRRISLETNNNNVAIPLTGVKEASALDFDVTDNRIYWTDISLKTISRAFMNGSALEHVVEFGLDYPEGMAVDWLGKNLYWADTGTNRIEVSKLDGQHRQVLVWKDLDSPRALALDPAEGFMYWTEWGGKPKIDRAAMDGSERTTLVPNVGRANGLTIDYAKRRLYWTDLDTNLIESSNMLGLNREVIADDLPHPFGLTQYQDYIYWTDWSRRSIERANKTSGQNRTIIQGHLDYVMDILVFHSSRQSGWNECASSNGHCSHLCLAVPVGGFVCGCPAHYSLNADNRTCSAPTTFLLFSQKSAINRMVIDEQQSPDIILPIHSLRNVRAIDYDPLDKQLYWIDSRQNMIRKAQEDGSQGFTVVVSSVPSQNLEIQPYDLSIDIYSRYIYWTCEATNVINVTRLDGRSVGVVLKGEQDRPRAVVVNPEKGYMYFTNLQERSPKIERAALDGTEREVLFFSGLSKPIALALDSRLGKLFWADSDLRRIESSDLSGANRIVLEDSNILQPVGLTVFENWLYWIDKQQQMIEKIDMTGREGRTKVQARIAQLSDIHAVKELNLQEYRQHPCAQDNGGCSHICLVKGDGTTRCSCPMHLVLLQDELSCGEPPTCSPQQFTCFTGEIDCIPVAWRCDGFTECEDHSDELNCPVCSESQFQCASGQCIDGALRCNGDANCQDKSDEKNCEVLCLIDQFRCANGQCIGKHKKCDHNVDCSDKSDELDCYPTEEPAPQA

[6] = target: LRP6 E1-E2 domains (human); test: SPR; remark: listed apart in the source

## Cc1cc(-c2ncc(CC(=O)Nc3ccc(-c4cnccn4)cn3)cc2C)ccn1 [LGK974]
[1]
  AT2 proliferation and formation of alveolospheres: abrogated AT2 proliferation and the formation of alveolospheres

## DKK1: natural Wnt inhibitor Dickkopf-1
LRP6 E1; SPR, no competitor, two state model
  KD, E1 alone: no detectable binding
LRP6 E1-E2; surface saturated with 500 nM Lr-EET-3.5 and 500 nM CKP in every dilution
  KD, E1-E2 in the presence of Lr-EET-3.5: ablated the binding

## Dickkopf-1 (DKK1) (from UniProt O94907 32-266) (natural protein)
[2]
  Kd: 135 nM
[3]
  Kd: 43 nM

## SOST: natural Wnt inhibitor sclerostin
LRP6 E1; SPR competition, 500 nM Lr-EET-3.5
  binding to E1 alone on addition of Lr-EET-3.5: completely blocked
LRP6 E3-E4; two state model
  KD, E3-E4: no interaction detected
[4]
  effect on binding of WNT1/sFRP-1 to LRP6: antagonistic effect
MC3T3-E1 cells
  inhibition of matrix mineralization (alizarin red-S staining): comparable
LRP6 E2
  Kd: 1300 nM

## sclerostin (SOST) (from UniProt Q9BQB4 24-213) (natural protein)
[2]
  KD in the presence of Lr-EET-3.5: 47 nM
  Kd: 3.3 nM

B1: sclerostin (SOST) (natural protein)
chain: QGWQAFKNDATEIIPELGEYPEPPPELENNKTMNRAENGGRPPHHPFETKDVSEYSCRELHFTRYVTDGPCRSAKPVTELVCSGQCGPARLLPNAIGRGKWWRPSGPDFRCIPDRYRAQRVQLLCPGGEAPRARKVRLVASCKCKRLTRFHNQSELKDFGTEAARPQKGRKPRPRARSAKANQAELENAY
[5]
  KD in the presence of Lr-EET-3.5: 41 nM
  Kd: 3.8 nM

B2: WNT1/secreted frizzled related protein 1 (sFRP-1) complex (complex)
chain 1: ANSSGRWWGIVNVASSTNLLTDSKSLQLVLEPSLQLLSRKQRRLIRQNPGILHSVSGGLQSAVRECKWQFRNRRWNCPTAPGPHLFGKIVNRGCRETAFIFAITSAGVTHSVARSCSEGSIESCTCDYRRRGPGGPDWHWGGCSDNIDFGRLFGREFVDSGEKGRDLRFLMNLHNNEAGRTTVFSEMRQECKCHGMSGSCTVRTCWMRLPTLRAVGDVLRDRFDGASRVLYGNRGSNRASRAELLRLEPEDPAHKPPSPHDLVYFEKSPNFCTYSGRLGTAGTAGRACNSSSPALDGCELLCCGRGHRTRTQRVTERCNCTFHWCCHVSCRNCTHTRVLHECL
chain 2: SEYDYVSFQSDIGPYQSGRFYTKPPQCVDIPADLRLCHNVGYKKMVLPNLLEHETMAEVKQQASSWVPLLNKNCHAGTQVFLCSLFAPVCLDRPIYPCRWLCEAVRDSCEPVMQFFGFYWPEMLKCDKFPEGDVCIAMTPPNATEASKPQGTTVCPPCDNELKSEAIIEHLCASEFALRMKIKEVKKENGDKKIVPKKKKPLKLGPIKKKDLKKLVLYLKNGADCPCHQLDNLSHHFLIMGRKVKSQYLLTAIHKWDKKNKEFKNFMKKMKNHECPTFQSVFK
[6]
  Kd: 3.4 nM
[5]
  Kd: 6 nM
LRP6 E1-E2; read-out: KD, E1-E2, Wnt1/sFRP-1 as analyte, 1:1 binding model
  Kd: 3.4 nM
LRP6 E3-E4; Wnt1/sFRP-1 as analyte
  interaction with E3-E4: no interaction detected
